{"source": "ChEMBL document CHEMBL1671714", "about": "“High-level azithromycin resistance occurs in Neisseria gonorrhoeae as a result of a single point mutation in the 23S rRNA genes” (2010)", "key": {"Neisseria gonorrhoeae [1]": {"test_system": "Neisseria gonorrhoeae", "assay": "Antimicrobial activity against Neisseria gonorrhoeae isolate 254921 NG-MAST sequence type 649 selected after 4 mg/L of erythromycin by Etest", "assay_type": "functional, organism-based"}, "Neisseria gonorrhoeae [2]": {"test_system": "Neisseria gonorrhoeae", "assay": "Antimicrobial activity against Neisseria gonorrhoeae isolate 254921 NG-MAST sequence type 649 by Etest", "assay_type": "functional", "in_short": "(§1)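 Isolates were revived from −80°C cryopreservative stocks by 18 to 20 h of growth on GC agar base with 1% IsoVitaleX at 36°C under 5% CO2, then subcultured. Erythromycin and azithromycin MICs were read by Etest.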"}, "Neisseria gonorrhoeae [3]": {"test_system": "Neisseria gonorrhoeae", "assay": "Antimicrobial activity against Neisseria gonorrhoeae isolate 254921 NG-MAST sequence type 649 selected after 2 to 8 mg/L of compound by Etest", "assay_type": "functional"}, "Neisseria gonorrhoeae [4]": {"test_system": "Neisseria gonorrhoeae", "assay": "Antimicrobial activity against Neisseria gonorrhoeae harboring A2059G mutation in 23S rRNA V domain allele 1, allele 2 and allele 4 by Etest", "assay_type": "functional", "in_short": "as §1"}, "Neisseria gonorrhoeae [5]": {"test_system": "Neisseria gonorrhoeae", "assay": "microbe, parasite or virus in culture"}, "Neisseria gonorrhoeae [6]": {"test_system": "Neisseria gonorrhoeae", "assay": "Antimicrobial activity against Neisseria gonorrhoeae harboring A2059G mutation in 23S rRNA domain V allele 4 by Etest", "assay_type": "functional", "in_short": "as §1"}, "Neisseria gonorrhoeae [7]": {"test_system": "Neisseria gonorrhoeae", "assay": "Antimicrobial activity against Neisseria gonorrhoeae isolate 136 NG-MAST sequence type 1704 harboring A2059G mutation in 23S rRNA V domain allele 1, allele 2, allele 3 and allele 4 selected after 0.5 to 8 mg/L of erythromycin by Etest", "assay_type": "functional", "in_short": "(§2)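 Single-colony expansions of the parent isolate (~1 × 10^8 CFU by viable count) were spread on GC agar with 1% IsoVitaleX containing erythromycin in 2-fold steps from 0.5 to 8.0 mg/liter, and incubated 24 h at 36°C under 5% CO2. Growth on the highest-concentration plate was subcultured, confirmed as gonococcus (Gram stain, oxidase, Phadebact GC), and azithromycin and erythromycin MICs were read by Etest. Passages were run in duplicate.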"}, "Neisseria gonorrhoeae [8]": {"test_system": "Neisseria gonorrhoeae", "assay": "Antimicrobial activity against Neisseria gonorrhoeae isolate 352521 NG-MAST sequence type 1443 harboring A2059G mutation in 23S rRNA V domain allele 1, allele 2, allele 3 and allele 4 selected after 0.5 to 8 mg/L of erythromycin by Etest", "assay_type": "functional", "in_short": "as §2"}, "Neisseria gonorrhoeae [9]": {"test_system": "Neisseria gonorrhoeae", "assay": "Antimicrobial activity against Neisseria gonorrhoeae isolate 252611 NG-MAST sequence type 470 harboring A2059G mutation in 23S rRNA V domain allele 2 by Etest", "assay_type": "functional", "in_short": "as §1"}, "Neisseria gonorrhoeae [10]": {"test_system": "Neisseria gonorrhoeae", "assay": "microbe, parasite or virus in culture", "conditions": "isolate 136"}, "Neisseria gonorrhoeae [11]": {"test_system": "Neisseria gonorrhoeae", "assay": "Antimicrobial activity against Neisseria gonorrhoeae harboring A2059G mutation in 23S rRNA domain V allele 2 by Etest", "assay_type": "functional", "in_short": "as §1"}, "Neisseria gonorrhoeae [12]": {"test_system": "Neisseria gonorrhoeae", "assay": "microbe, parasite or virus in culture", "conditions": "isolate 352521"}, "Neisseria gonorrhoeae [13]": {"test_system": "Neisseria gonorrhoeae", "assay": "Antimicrobial activity against Neisseria gonorrhoeae harboring A2059G mutation in 23S rRNA V domain allele 1, allele 3 and allele 4 by Etest", "assay_type": "functional", "in_short": "as §1"}, "Neisseria gonorrhoeae [14]": {"test_system": "Neisseria gonorrhoeae", "assay": "microbe, parasite or virus in culture", "remark": "listed apart in the source"}, "Neisseria gonorrhoeae [15]": {"test_system": "Neisseria gonorrhoeae", "assay": "Antimicrobial activity against Neisseria gonorrhoeae isolate 252611 NG-MAST sequence type 470 harboring A2059G mutation in 23S rRNA V domain allele 1, allele 2, allele 3 and allele 4 selected after 0.5 to 8 mg/L of erythromycin by Etest", "assay_type": "functional", "in_short": "as §2"}, "Neisseria gonorrhoeae [16]": {"test_system": "Neisseria gonorrhoeae", "assay": "Antimicrobial activity against Neisseria gonorrhoeae harboring A2059G mutation in 23S rRNA V domain allele 1, allele 2, allele 3 and allele 4 by Etest", "assay_type": "functional", "in_short": "as §1"}, "Neisseria gonorrhoeae [17]": {"test_system": "Neisseria gonorrhoeae", "assay": "Antimicrobial activity against Neisseria gonorrhoeae expressing wild type 23S rRNA by Etest", "assay_type": "functional", "in_short": "as §1"}, "Neisseria gonorrhoeae [18]": {"test_system": "Neisseria gonorrhoeae", "assay": "Antimicrobial activity against Neisseria gonorrhoeae C2611T mutation in 23S rRNA domain V allele 3 by Etest", "assay_type": "functional", "in_short": "as §1"}}, "note": "Calls of active or inactive are those of the source. The calls are words filed in the database; no cut-off is given here."}
{"smiles": "CC[C@H]1OC(=O)[C@H](C)[C@@H](O[C@H]2C[C@@](C)(OC)[C@@H](O)[C@H](C)O2)[C@H](C)[C@@H](O[C@@H]2O[C@H](C)C[C@H](N(C)C)[C@H]2O)[C@](C)(O)C[C@@H](C)C(=O)[C@H](C)[C@@H](O)[C@]1(C)O", "note": "[ERYTHROMYCIN]", "values": [{"measurement": "Activity", "setting": "Neisseria gonorrhoeae [1]", "result": "Active"}, {"measurement": "MIC", "setting": "Neisseria gonorrhoeae [2]", "result": 3, "unit": "µg/mL"}, {"measurement": "MIC", "setting": "Neisseria gonorrhoeae [3]", "result": 4, "unit": "µg/mL"}]}
{"smiles": "CC[C@H]1OC(=O)[C@H](C)[C@@H](O[C@H]2C[C@@](C)(OC)[C@@H](O)[C@H](C)O2)[C@H](C)[C@@H](O[C@@H]2O[C@H](C)C[C@H](N(C)C)[C@H]2O)[C@](C)(O)C[C@@H](C)CN(C)[C@H](C)[C@@H](O)[C@]1(C)O", "note": "[AZITHROMYCIN]", "values": [{"measurement": "MIC", "setting": "Neisseria gonorrhoeae [4]", "result": "≥ 256", "unit": "µg/mL"}, {"measurement": "MIC", "setting": "Neisseria gonorrhoeae [5]", "result": 2, "unit": "µg/mL"}, {"measurement": "MIC", "setting": "Neisseria gonorrhoeae [6]", "result": 0.06, "unit": "µg/mL"}, {"measurement": "MIC", "setting": "Neisseria gonorrhoeae [7]", "result": "> 256", "unit": "µg/mL"}, {"measurement": "MIC", "setting": "Neisseria gonorrhoeae [8]", "result": "> 256", "unit": "µg/mL"}, {"measurement": "MIC", "setting": "Neisseria gonorrhoeae [9]", "result": 0.38, "unit": "µg/mL"}, {"measurement": "MIC", "setting": "Neisseria gonorrhoeae [2]", "result": 0.25, "unit": "µg/mL"}, {"measurement": "MIC", "setting": "Neisseria gonorrhoeae [10]", "result": 0.25, "unit": "µg/mL"}, {"measurement": "MIC", "setting": "Neisseria gonorrhoeae [11]", "result": 0.06, "unit": "µg/mL"}, {"measurement": "MIC", "setting": "Neisseria gonorrhoeae [12]", "result": 0.25, "unit": "µg/mL"}, {"measurement": "MIC", "setting": "Neisseria gonorrhoeae [13]", "result": "≥ 256", "unit": "µg/mL"}, {"measurement": "MIC", "setting": "Neisseria gonorrhoeae [14]", "result": 2, "unit": "µg/mL"}, {"measurement": "MIC", "setting": "Neisseria gonorrhoeae [15]", "result": "> 256", "unit": "µg/mL"}, {"measurement": "MIC", "setting": "Neisseria gonorrhoeae [16]", "result": "≥ 256", "unit": "µg/mL"}, {"measurement": "MIC", "setting": "Neisseria gonorrhoeae [17]", "result": 0.06, "unit": "µg/mL"}, {"measurement": "MIC", "setting": "Neisseria gonorrhoeae [3]", "result": 1.5, "unit": "µg/mL"}, {"measurement": "MIC", "setting": "Neisseria gonorrhoeae [18]", "result": 0.06, "unit": "µg/mL"}]}
